From ChEMBL document CHEMBL5356993, “Novel pyrazolo[3,4-d]pyrimidine derivatives: design, synthesis, anticancer evaluation, VEGFR-2 inhibition, and antiangiogenic activity” (RSC Med Chem, 2023)

How the values were obtained:
Type in all cases: functional
Details in all cases: read-out: GI
U-251 = experiment: Antiproliferative activity against human U-251 cells assessed as cell growth inhibition at 10 uM incubated for 48 hrs by SRB assay relative to control
Method in brief: (§1)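 Cells pre-incubated 24 h at 37°C, 5% CO2, then exposed to compound (DMSO stock diluted in medium with 50 µg/mL gentamicin) for 48 h. Adherent cells fixed with cold TCA (final 10%, 60 min, 4°C); suspension cells fixed with 16% TCA final. Stained with 0.4% SRB in 1% acetic acid for 10 min, dye solubilized in 10 mM Trizma base, absorbance read at 515 nm. Growth calculated against time-zero and untreated control plates.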

HCT-15 = experiment: Antiproliferative activity against human HCT-15 cells assessed as cell growth inhibition at 10 uM incubated for 48 hrs by SRB assay relative to control
NCI-H322M = experiment: Antiproliferative activity against human NCI-H322M cells assessed as cell growth inhibition at 10 uM incubated for 48 hrs by SRB assay relative to control
Hs-578T = experiment: Antiproliferative activity against human Hs-578T cells assessed as cell growth inhibition at 10 uM incubated for 48 hrs by SRB assay relative to control
Method in brief: (§2)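 Cells plated in 96-well plates at […] cells/well and preincubated 24 h at 37 °C, 5% CO2. Time-zero plates were TCA-fixed. Compound was diluted in medium with 50 µg/mL gentamicin and cells exposed for 48 h. Adherent cells fixed with 10% final TCA; suspension cells with 16% final TCA. Plates stained with 0.4% SRB in 1% acetic acid, dye solubilized in 10 mM Trizma, absorbance read at 515 nm. Percent growth calculated against time-zero and control.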

SK-MEL-28 = experiment: Antiproliferative activity against human SK-MEL-28 cells assessed as cell growth inhibition at 10 uM incubated for 48 hrs by SRB assay relative to control; method in brief: as §2
BT-549 = experiment: Antiproliferative activity against human BT-549 cells assessed as cell growth inhibition at 10 uM incubated for 48 hrs by SRB assay relative to control
OVCAR-5 = experiment: Antiproliferative activity against human OVCAR-5 cells assessed as cell growth inhibition at 10 uM incubated for 48 hrs by SRB assay relative to control; method in brief: as §2
SN12C = experiment: Antiproliferative activity against human SN12C cells assessed as cell growth inhibition at 10 uM incubated for 48 hrs by SRB assay relative to control
RXF 393 = experiment: Antiproliferative activity against human RXF 393 cells assessed as cell growth inhibition at 10 uM incubated for 48 hrs by SRB assay relative to control; method in brief: as §2
IGROV-1 = experiment: Antiproliferative activity against human IGROV-1 cells assessed as cell growth inhibition at 10 uM incubated for 48 hrs by SRB assay relative to control
Malme-3M = experiment: Antiproliferative activity against human Malme-3M cells assessed as cell growth inhibition at 10 uM incubated for 48 hrs by SRB assay relative to control
MCF7 = experiment: Antiproliferative activity against human MCF7 cells assessed as cell growth inhibition at 10 uM incubated for 48 hrs by SRB assay relative to control
SF-295 = experiment: Antiproliferative activity against human SF-295 cells assessed as cell growth inhibition at 10 uM incubated for 48 hrs by SRB assay relative to control; method in brief: as §2
TK-10 = experiment: Antiproliferative activity against human TK-10 cells assessed as cell growth inhibition at 10 uM incubated for 48 hrs by SRB assay relative to control; method in brief: as §1
OVCAR-8 = experiment: Antiproliferative activity against human OVCAR-8 cells assessed as cell growth inhibition at 10 uM incubated for 48 hrs by SRB assay relative to control
MDA-MB-468 = experiment: Antiproliferative activity against human MDA-MB-468 cells assessed as cell growth inhibition at 10 uM incubated for 48 hrs by SRB assay relative to control
NCI-H522 = experiment: Antiproliferative activity against human NCI-H522 cells assessed as cell growth inhibition at 10 uM incubated for 48 hrs by SRB assay relative to control; method in brief: as §2
RPMI-8226 = experiment: Antiproliferative activity against human RPMI-8226 cells assessed as cell growth inhibition at 10 uM incubated for 48 hrs by SRB assay relative to control
ACHN = experiment: Antiproliferative activity against human ACHN cells assessed as cell growth inhibition at 10 uM incubated for 48 hrs by SRB assay relative to control
CAKI-1 = experiment: Antiproliferative activity against human CAKI-1 cells assessed as cell growth inhibition at 10 uM incubated for 48 hrs by SRB assay relative to control
HL-60(TB) = experiment: Antiproliferative activity against human HL-60(TB) cells assessed as cell growth inhibition at 10 uM incubated for 48 hrs by SRB assay relative to control
Method in brief: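 Cells were plated at […] cells/well and preincubated 24 h at 37°C, 5% CO2, with time-zero plates TCA-fixed. Compound was diluted from DMSO stock in medium with 50 µg/mL gentamicin, then exposed for 48 h. Settled suspension cells were fixed with 80% TCA (final 16%), stained with 0.4% SRB and solubilized in 10 mM Trizma, A515. Growth was taken relative to Tz and control.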

SK-MEL-2 = experiment: Antiproliferative activity against human SK-MEL-2 cells assessed as cell growth inhibition at 10 uM incubated for 48 hrs by SRB assay relative to control; method in brief: as §2
MOLT-4 = experiment: Antiproliferative activity against human MOLT-4 cells assessed as cell growth inhibition at 10 uM incubated for 48 hrs by SRB assay relative to control
HCC 2998 = experiment: Antiproliferative activity against human HCC 2998 cells assessed as cell growth inhibition at 10 uM incubated for 48 hrs by SRB assay relative to control
CCRF-CEM = experiment: Antiproliferative activity against human CCRF-CEM cells assessed as cell growth inhibition at 10 uM incubated for 48 hrs by SRB assay relative to control; method in brief: as §2
DU-145 = experiment: Antiproliferative activity against human DU-145 cells assessed as cell growth inhibition at 10 uM incubated for 48 hrs by SRB assay relative to control
SK-OV-3 = experiment: Antiproliferative activity against human SK-OV-3 cells assessed as cell growth inhibition at 10 uM incubated for 48 hrs by SRB assay relative to control; method in brief: as §2
PC-3 = experiment: Antiproliferative activity against human PC-3 cells assessed as cell growth inhibition at 10 uM incubated for 48 hrs by SRB assay relative to control
OVCAR-3 = experiment: Antiproliferative activity against human OVCAR-3 cells assessed as cell growth inhibition at 10 uM incubated for 48 hrs by SRB assay relative to control; method in brief: as §2
KM12 = experiment: Antiproliferative activity against human KM12 cells assessed as cell growth inhibition at 10 uM incubated for 48 hrs by SRB assay relative to control; method in brief: as §2
SK-MEL-5 = experiment: Antiproliferative activity against human SK-MEL-5 cells assessed as cell growth inhibition at 10 uM incubated for 48 hrs by SRB assay relative to control; method in brief: as §2
M14 = experiment: Antiproliferative activity against human M14 cells assessed as cell growth inhibition at 10 uM incubated for 48 hrs by SRB assay relative to control; method in brief: as §2

Compound	inhibition of growth at 10 µM (U-251) [%]	inhibition of growth at 10 µM (HCT-15) [%]	inhibition of growth at 10 µM (NCI-H322M) [%]	inhibition of growth at 10 µM (Hs-578T) [%]	inhibition of growth at 10 µM (SK-MEL-28) [%]	inhibition of growth at 10 µM (BT-549) [%]	inhibition of growth at 10 µM (OVCAR-5) [%]	inhibition of growth at 10 µM (SN12C) [%]	inhibition of growth at 10 µM (RXF 393) [%]	inhibition of growth at 10 µM (IGROV-1) [%]	inhibition of growth at 10 µM (Malme-3M) [%]	inhibition of growth at 10 µM (MCF7) [%]	inhibition of growth at 10 µM (SF-295) [%]	inhibition of growth at 10 µM (TK-10) [%]	inhibition of growth at 10 µM (OVCAR-8) [%]	inhibition of growth at 10 µM (MDA-MB-468) [%]	inhibition of growth at 10 µM (NCI-H522) [%]	inhibition of growth at 10 µM (RPMI-8226) [%]	inhibition of growth at 10 µM (ACHN) [%]	inhibition of growth at 10 µM (CAKI-1) [%]	other results
Cc1nc2c(cnn2-c2ccccc2)c(=O)n1-c1ccc(N)cc1	< 15	< 15	< 15	21.4	< 15	31.2	< 15	21.1	< 15	15	17.8	37.6	27.1	21.8	< 15	62.4	< 15	48.2	27.1	31.7	inhibition of growth at 10 µM (HL-60(TB)): < 15%; inhibition of growth at 10 µM (SK-MEL-2): 17.8%; inhibition of growth at 10 µM (MOLT-4): < 15%; inhibition of growth at 10 µM (HCC 2998): < 15%; inhibition of growth at 10 µM (CCRF-CEM): 21%; inhibition of growth at 10 µM (DU-145): 17.3%; inhibition of growth at 10 µM (SK-OV-3): < 15%; inhibition of growth at 10 µM (PC-3): 18%; inhibition of growth at 10 µM (OVCAR-3): < 15%; inhibition of growth at 10 µM (KM12): < 15%; inhibition of growth at 10 µM (SK-MEL-5): 66.8%; inhibition of growth at 10 µM (M14): < 15%
COc1ccc(/C=C/C(=O)c2ccc(-n3c(C)nc4c(cnn4-c4ccccc4)c3=O)cc2)cc1	25.9	46.5	< 15	< 15	< 15	55	< 15	18.4	15.6	< 15	39.5	91.7	34.5	< 15	16.6	88.7	42.6	> 100	29	25	inhibition of growth at 10 µM (HL-60(TB)): 55.3%; inhibition of growth at 10 µM (SK-MEL-2): 29.4%; inhibition of growth at 10 µM (MOLT-4): 55.3%; inhibition of growth at 10 µM (HCC 2998): < 15%; inhibition of growth at 10 µM (CCRF-CEM): 53.6%; inhibition of growth at 10 µM (DU-145): 16.8%; inhibition of growth at 10 µM (SK-OV-3): < 15%; inhibition of growth at 10 µM (PC-3): 34.9%; inhibition of growth at 10 µM (OVCAR-3): 39%; inhibition of growth at 10 µM (KM12): 68.4%; inhibition of growth at 10 µM (SK-MEL-5): 72.3%; inhibition of growth at 10 µM (M14): 46.9%
Cc1nc2c(cnn2-c2ccccc2)c(=O)n1-c1ccc(NC(=O)c2ccco2)cc1	< 15	< 15	< 15	< 15	< 15	< 15	< 15	< 15	< 15	< 15	16.6	23.4	15.3	< 15	< 15	37.3	< 15	26.1	< 15	< 15	inhibition of growth at 10 µM (HL-60(TB)): 19.8%; inhibition of growth at 10 µM (SK-MEL-2): < 15%; inhibition of growth at 10 µM (MOLT-4): < 15%; inhibition of growth at 10 µM (HCC 2998): < 15%; inhibition of growth at 10 µM (CCRF-CEM): 23.6%; inhibition of growth at 10 µM (DU-145): < 15%; inhibition of growth at 10 µM (SK-OV-3): < 15%; inhibition of growth at 10 µM (PC-3): < 15%; inhibition of growth at 10 µM (OVCAR-3): < 15%; inhibition of growth at 10 µM (KM12): < 15%; inhibition of growth at 10 µM (SK-MEL-5): 23.1%; inhibition of growth at 10 µM (M14): < 15%
